# Assay results as given in PubChem BioAssay.
# The source made the active and inactive calls.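 Rule for the calls, unless noted: active = viability at or below 10% of carrier control in both of two separate runs; inconclusive = viability at or below 10% in only one of the two runs; inactive = the rest.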
# Key:
# [1] = Her2 expression decrease, cell viability multiplex – SKBR3 breast tumor cells, AlphaScreen, ATP viability, primary screen (AID 461;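 active = Her2 level under about 52% in both replicate screens, with viability over 70% of control, limit read from the data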;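 for Her2 level: lower value means less Her2 protein in the cells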;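 for viability: percent of carrier control wells set as 100% viability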); details: SKBR3 Her2 protein level, 18-24 h, measured here: SKBR3 viability, ATP luminescence, at 10 µM
# [2] = biological target: Receptor tyrosine-protein kinase erbB-2 (Homo sapiens) (UniProt P04626); assay: as above; details: 18-24 h, at 10 µM, stronger effect = lower value
# Chain of Receptor tyrosine-protein kinase erbB-2 (Homo sapiens) (P04626 whole entry, looked up): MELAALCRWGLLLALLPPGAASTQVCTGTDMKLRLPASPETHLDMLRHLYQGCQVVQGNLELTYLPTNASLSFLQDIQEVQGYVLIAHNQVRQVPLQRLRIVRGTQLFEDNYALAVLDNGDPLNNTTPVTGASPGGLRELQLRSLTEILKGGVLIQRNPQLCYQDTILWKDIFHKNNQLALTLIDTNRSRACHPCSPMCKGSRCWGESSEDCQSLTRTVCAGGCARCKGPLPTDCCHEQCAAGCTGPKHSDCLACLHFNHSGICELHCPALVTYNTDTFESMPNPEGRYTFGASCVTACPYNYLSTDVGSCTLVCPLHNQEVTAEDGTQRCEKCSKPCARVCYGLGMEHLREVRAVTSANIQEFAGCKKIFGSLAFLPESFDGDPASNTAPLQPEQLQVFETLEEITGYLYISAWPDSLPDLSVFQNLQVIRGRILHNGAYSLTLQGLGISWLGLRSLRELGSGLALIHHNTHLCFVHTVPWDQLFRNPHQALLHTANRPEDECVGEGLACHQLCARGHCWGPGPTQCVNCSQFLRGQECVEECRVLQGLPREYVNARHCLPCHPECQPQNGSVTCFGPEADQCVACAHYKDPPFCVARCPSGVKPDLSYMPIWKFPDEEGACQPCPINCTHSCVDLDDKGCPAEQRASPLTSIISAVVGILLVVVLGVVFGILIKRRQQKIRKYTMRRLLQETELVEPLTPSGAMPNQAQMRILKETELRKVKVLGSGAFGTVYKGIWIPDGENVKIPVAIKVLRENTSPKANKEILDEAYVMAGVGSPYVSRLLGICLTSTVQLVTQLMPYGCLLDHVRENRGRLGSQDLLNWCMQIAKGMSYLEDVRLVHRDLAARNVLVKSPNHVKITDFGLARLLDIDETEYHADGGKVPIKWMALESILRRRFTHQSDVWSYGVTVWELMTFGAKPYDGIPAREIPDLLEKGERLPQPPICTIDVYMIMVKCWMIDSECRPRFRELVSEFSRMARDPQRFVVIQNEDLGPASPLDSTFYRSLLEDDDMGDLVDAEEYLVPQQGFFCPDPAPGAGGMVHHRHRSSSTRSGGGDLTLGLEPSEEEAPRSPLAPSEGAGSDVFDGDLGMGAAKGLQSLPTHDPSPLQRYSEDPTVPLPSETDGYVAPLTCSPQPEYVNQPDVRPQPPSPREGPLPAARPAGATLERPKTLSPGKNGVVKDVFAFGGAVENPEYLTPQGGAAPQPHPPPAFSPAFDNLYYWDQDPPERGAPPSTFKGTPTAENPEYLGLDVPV
# [3] = reduced viability of SK-BR-3 breast cancer cells – cell-based, 24 h, human, pilot screen (AID 572); details: SK-BR-3 viability, CellTiter-Glo luminescence, at 10 µM, stronger effect = lower value;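 note: compound exposure lasted between 18 and 24 h rather than exactly 24 h; 100% = carrier-treated control wells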
# [4] = HUVEC growth inhibition – cell-based, human, primary screen (AID 575;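 active = viability at or below 30% in both replicate assays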;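 note: 100% = median of untreated cell wells with 0.1% DMSO on each plate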); details: HUVEC proliferation, CellTiter-Glo luminescence, 72 h; at 10 µM; stronger effect = lower value
# Method in brief: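 Test system: primary human umbilical vein endothelial cells; medium: endothelial basal medium with 2% FBS plus growth supplements; dosing: 10 µM compound only; times: 72 h treatment at 37 °C; signal: CTG luminescence; read-out: % viability relative to median vehicle-well signal on each plate; control set: vehicle and MePR control wells; plate: 384-well, collagen-coated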
# [5] = H69AR cell proliferation blockers – human, duplicate replicates, primary screen (AID 580;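 active = viability at or under a set limit in both replicates, limit being median viability minus 3 SD, cut at about 48% in these data, passing the limit was not always enough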;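 note: 100% = mean luminescence of untreated wells and 0% = no signal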); details: H69AR lung tumor cells viability, ATP luminescence, 72 h; at 10 µM; stronger effect = lower value
# [6] = MRP1 drug-resistance reversers in H69AR cells – cell-based, doxorubicin co-treatment, pilot screen (AID 601;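 active = viability loss from added drug above about 55%, and viability with drug at most 40%, in both replicates, limit read from the data, passing the limit was not always enough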); details: CellTiter-Glo, 72 h, at 10 µM; for differential viability (reversal): stronger effect = higher value
# [7] = yeast transport mutant growth inhibition pilot in 384-well plates, post-Golgi transport modulator project (AID 636; in the data active = inhibition above about 31%); details: absorbance 615 nm, about 18 h, stronger effect = higher value
# [8] = growth suppression of yeast trafficking mutant, preliminary HTS, modulators of trafficking downstream of Golgi apparatus project, 1536-format plate, OD 615 nm (AID 637; in the data active = inhibition above about 30%); details: yeast transport mutant growth, absorbance 615 nm, 18 h; stronger effect = higher value
# [9] = H69AR cells + 2 uM doxorubicin, measured here: viability with 2 uM doxorubicin, stronger effect = lower value
# [10] = H69AR cells, compound alone cytotoxicity
SMILES,viability [1] [%],Her2 level [2],viability [3],viability [4],viability [5],differential viability (reversal) ([6]; H69AR cells + 2 uM doxorubicin),"viability [6, 9] [%]","viability [6, 10] [%]",inhibition [7],inhibition [8]
Oc1ccc2[nH]cnc2c1CN1CCCCC1,113,110% (inactive),113% (inactive),107% (inactive),99.7% (inactive),7.21% (inactive),92.5,99.7,-5.39% (inactive),3.28% (inactive)
O=C(c1cn(-c2ccccc2)nc1-c1cccs1)N1CCN(c2ccccn2)CC1,101,79.5% (inactive),101% (inactive),72.4% (inactive),45.1% (active),-40% (inactive),85.1,45.1,-3.29% (inactive),-2.38% (inactive)
Cc1ccc(-n2nnnc2SCC(=O)c2cc(C)n(-c3cc(C)on3)c2C)cc1,91,83% (inactive),91% (inactive),88.5% (inactive),65.4% (inactive),-28.2% (inactive),93.6,65.4,-2.86% (inactive),1.11% (inactive)
C[C@H](NC(=O)NCc1cccs1)C(=O)O,104,98.5% (inactive),104% (inactive),111% (inactive),93.6% (inactive),0.105% (inactive),93.5,93.6,-3.87% (inactive),-4.43% (inactive)
COc1ccccc1CNS(=O)(=O)c1ccc(NC(C)=O)cc1,94.5,84% (inactive),94.5% (inactive),106% (inactive),92.9% (inactive),-7.69% (inactive),101,92.9,-5.73% (inactive),2.22% (inactive)
CCOC(=O)C(NC(=O)Nc1ccccc1)(OCC)C(F)(F)F (stereo not given),114,98% (inactive),114% (inactive),84.5% (inactive),93.3% (inactive),6.82% (inactive),86.5,93.3,-0.26% (inactive),12.1% (inactive)
O=C(CSc1nnc2sc3ccccc3n12)c1ccco1,95,85.5% (inactive),95% (inactive),118% (inactive),102% (inactive),16.9% (inactive),85.3,102,-4.46% (inactive),-6% (inactive)
CCOc1ccc(C(=O)OCc2nnc(-c3cccs3)o2)cc1OC,106,96% (inactive),106% (inactive),116% (inactive),99.9% (inactive),25.9% (inactive),74,99.9,-3.12% (inactive),2.38% (inactive)
O=C(C1CCCN(S(=O)(=O)c2ccc(Br)s2)C1)N1CCCCCC1 (stereo not given),83.5,95% (inactive),83.5% (inactive),98.4% (inactive),98.1% (inactive),9.84% (inactive),88.2,98.1,-3.16% (inactive),-3.5% (inactive)
CCOC(=O)C1CCN(C(=O)c2ccc(Cl)c(Cl)c2)CC1,75.5,105% (inactive),75.5% (inactive),94.3% (inactive),102% (inactive),5.88% (inactive),96.3,102,3.65% (inactive),-2.3% (inactive)
CCNC(=O)C1CC(=O)N(Cc2ccc3c(c2)OCO3)C(=Nc2ccc(F)cc2)S1 (stereo not given),124,112% (inactive),124% (inactive),85.6% (inactive),82.6% (inactive),-5.16% (inactive),87.8,82.6,-6.58% (inactive),-6.98% (inactive)
Cc1ccc(-c2noc(CCC(=O)N3CCN(c4cccc(C(F)(F)F)c4)CC3)n2)cc1,87.5,91% (inactive),87.5% (inactive),71.2% (inactive),93.1% (inactive),-3.76% (inactive),96.8,93.1,-3.95% (inactive),-2.67% (inactive)
COCc1nnc(NC(=O)CCCOc2ccccc2)s1,107,92% (inactive),107% (inactive),85.6% (inactive),98.5% (inactive),10.4% (inactive),88.1,98.5,-6.53% (inactive),-3.97% (inactive)
CCCSc1nc2c(cnn2-c2ccc(Cl)cc2)c(=O)[nH]1,106,89.5% (inactive),106% (inactive),98.1% (inactive),79% (inactive),-3.71% (inactive),82.7,79,-6.23% (inactive),0.95% (inactive)
COc1cc(-c2nc(S(=O)(=O)c3ccccc3)c(N3CCOCC3)o2)cc(OC)c1OC,82.5,86.5% (inactive),82.5% (inactive),97.7% (inactive),87.1% (inactive),14.8% (inactive),72.2,87.1,-3.16% (inactive),12% (inactive)
O=C(NC1CCCCC1)c1cc2nc(-c3ccco3)cc(C(F)(F)F)n2n1,81.5,93% (inactive),81.5% (inactive),106% (inactive),80.2% (inactive),-2.98% (inactive),83.2,80.2,-2.08% (inactive),2.79% (inactive)
O=C(c1ccccc1Oc1nnnn1-c1ccccc1)N1CCOCC1,89.5,84% (inactive),89.5% (inactive),67.6% (inactive),79.6% (inactive),7.74% (inactive),71.9,79.6,-2.31% (inactive),-5.67% (inactive)
C=CCn1c(SCc2ccc(C#N)cc2)nnc1-c1cccc(Cl)c1,95.5,86% (inactive),95.5% (inactive),102% (inactive),80.2% (inactive),-3.84% (inactive),84,80.2,-2.21% (inactive),-0.17% (inactive)
O=C(CSc1nnnn1-c1ccc(Cl)cc1)NC(=O)Nc1ccc2c(c1)OCCO2,104,101% (inactive),104% (inactive),66.9% (inactive),75.5% (inactive),0.67% (inactive),74.8,75.5,-6% (inactive),3.02% (inactive)
CC1=C(C(=O)Nc2ccccc2)C(c2ccco2)C(C#N)=C(SCC(=O)Nc2cccc(C)c2C)N1 (stereo not given),104,85.5% (inactive),104% (inactive),77.1% (inactive),47.5% (active),-10.1% (inactive),57.6,47.5,-4.93% (inactive),-3.97% (inactive)
COC(=O)n1c(=S)oc2cc(Cl)ccc21,102,102% (inactive),102% (inactive),62.7% (inactive),93.6% (inactive),3.97% (inactive),89.6,93.6,0.26% (inactive),25.6% (inactive)
CCOc1ccccc1C1CC(=O)NC(SCC)=C1C#N (stereo not given),85.5,89% (inactive),85.5% (inactive),109% (inactive),97% (inactive),7.42% (inactive),89.6,97,-6.08% (inactive),-2.17% (inactive)
Cc1ccc(/C=N/n2nnnc2N)o1,93,88% (inactive),93% (inactive),111% (inactive),95.1% (inactive),10.6% (inactive),84.5,95.1,-8.38% (inactive),-10.5% (inactive)
CCOC(=O)c1[nH]c(C)c(C(=O)N2CCN(c3ccc(F)cc3)CC2)c1C,107,84% (inactive),107% (inactive),107% (inactive),92.3% (inactive),2.1% (inactive),90.2,92.3,-2.37% (inactive),-4.44% (inactive)
CN(C)CCN1C(=O)c2oc3ccc(Cl)cc3c(=O)c2C1c1cccc(Br)c1 (stereo not given),102,72.5% (inactive),102% (inactive),87.9% (inactive),77.1% (inactive),2.96% (inactive),74.2,77.1,-1.17% (inactive),-5.5% (inactive)
O=S(=O)(Nc1nc2ccccc2nc1NCc1ccco1)c1ccc(Cl)cc1,94,103% (inactive),94% (inactive),69.6% (inactive),65.3% (inactive),-4.42% (inactive),69.8,65.3,-4.42% (inactive),4.83% (inactive)
CNC(=O)CSc1nnc(-c2cc(C)cc(C)c2)o1,94.5,99% (inactive),94.5% (inactive),93.4% (inactive),108% (inactive),13.4% (inactive),95.1,108,-3.07% (inactive),-3.06% (inactive)
O=C(OCc1cc2ccccc2[nH]c1=O)c1ccco1,106,114% (inactive),106% (inactive),95.9% (inactive),100% (inactive),6.74% (inactive),93.3,100,-1.43% (inactive),-6.67% (inactive)
CCOC(=O)c1oc2cccc(OC(C)=O)c2c1C,106,82% (inactive),106% (inactive),89.9% (inactive),85.6% (inactive),-0.89% (inactive),86.5,85.6,-5.6% (inactive),3.11% (inactive)
